{"source": "ChEMBL document CHEMBL1124025", "about": "“(Acyloxy)alkyl carbamates as novel bioreversible prodrugs for amines: increased permeation through biological membranes” (J Med Chem, 1988)", "key": {"Rattus norvegicus": {"organism": "Rattus norvegicus", "test": "Percent diffusion through fuzzy rat skin after 48 h of incubation", "format": "ADME", "settings": "in vitro", "in_short": "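Whole ventral and dorsal skin from 8-week fuzzy rats (about 250 g) mounted in diffusion cells. Receptor was pH 7.0 phosphate-buffered 0.15 M NaCl with 22 ppm gentamicin. Ethanolic test solution spread on the skin surface. Cells occluded at 32 °C, stirred at 150 rpm, and 0.2 mL sampled with buffer replacement over 48 h. HPLC/UV quantitation; run in triplicate.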"}, "[1]": {"test": "Hydrolysis half-life at 37 degree C in phosphate buffer at pH 7.4", "format": "ADME", "in_short": "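Done as for the plasma runs but in pH 7.4 Sorensen's buffer at 37 °C. 0.1–0.2 mg prodrug added from a small DMSO drop, sampled at time points, and analysed by direct-injection HPLC for prodrug loss and/or parent amine formation. External-standard quantitation.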"}, "[2]": {"test": "Hydrolysis half-life at 37 degree C in rat plasma", "format": "ADME", "in_short": "(§1)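 0.1–0.2 mg prodrug in a small drop of DMSO, mixed with 1 mL plasma held at 37 °C in a thermostated water bath. Samples drawn at intervals and injected directly onto HPLC to follow loss of prodrug and/or appearance of the parent amine; concentrations by external standard from peak areas. Half-life derived from the time course.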"}, "[3]": {"test": "Hydrolysis half-life at 37 degree C in dog plasma", "format": "ADME, Canis lupus familiaris", "in_short": "as §1"}}}
{"smiles": "CC(C)NCC(O)COc1ccc(CC(N)=O)cc1", "note": "(stereo not drawn) [ATENOLOL]", "values": [{"measurement": "Diffusion", "setting": "Rattus norvegicus", "result": 0.13, "unit": "%"}]}
{"smiles": "CC(C)(C)NC[C@H](O)COc1nsnc1N1CCOCC1", "note": "[TIMOLOL]", "values": [{"measurement": "Diffusion", "setting": "Rattus norvegicus", "result": 18.14, "unit": "%"}]}
{"smiles": "CC(C)NCC(O)COc1cccc2ccccc12", "note": "(stereo not drawn) [PROPRANOLOL]", "values": [{"measurement": "Diffusion", "setting": "Rattus norvegicus", "result": 2.4, "unit": "%"}]}
{"smiles": "CC(=O)OC(C)OC(=O)N(CC(O)COc1ccc(CC(N)=O)cc1)C(C)C", "note": "(stereo not drawn)", "values": [{"measurement": "Diffusion", "setting": "Rattus norvegicus", "result": 0.49, "unit": "%"}]}
{"smiles": "CC(=O)OC(C)OC(=O)N(CC(O)COc1cccc2[nH]ccc12)C(C)C", "note": "(stereo not drawn)", "values": [{"measurement": "Diffusion", "setting": "Rattus norvegicus", "result": 0.35, "unit": "%"}]}
{"smiles": "CC(C)NCC(O)COc1cccc2[nH]ccc12", "note": "(stereo not drawn) [PINDOLOL]", "values": [{"measurement": "Diffusion", "setting": "Rattus norvegicus", "result": 0.03, "unit": "%"}]}
{"smiles": "CC(=O)OC(C)OC(=O)N(CC(O)COc1cccc2ccccc12)C(C)C", "note": "(stereo not drawn)", "values": [{"measurement": "Diffusion", "setting": "Rattus norvegicus", "result": 0.45, "unit": "%"}, {"measurement": "half-life", "setting": "[1]", "result": 44.5, "unit": "h"}, {"measurement": "half-life", "setting": "[2]", "result": 3, "unit": "min"}]}
{"smiles": "CC(=O)OCOC(=O)N(CC(O)COc1nsnc1N1CCOCC1)C(C)(C)C", "note": "(stereo not drawn)", "values": [{"measurement": "half-life", "setting": "[3]", "result": 9.7, "unit": "min"}, {"measurement": "Diffusion", "setting": "Rattus norvegicus", "result": 0.53, "unit": "%"}, {"measurement": "half-life", "setting": "[1]", "result": 23.5, "unit": "h"}, {"measurement": "half-life", "setting": "[2]", "result": 3, "unit": "min"}]}
